LMPTP block – LMPTP (human) inhibition; P24666; recombinant LMPTP-A, OMFP fluorogenic substrate, fluorescence intensity; inhibition, % at 20 µM; 360,000 compounds, 0.22% hits; AID 651560;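 active = compounds that cut the enzyme signal by at least half of the control window in the single-dose screen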;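 note: plate controls were DMSO wells with enzyme plus substrate for no effect and substrate without enzyme for full effect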
Target sequence (P24666 whole entry, looked up): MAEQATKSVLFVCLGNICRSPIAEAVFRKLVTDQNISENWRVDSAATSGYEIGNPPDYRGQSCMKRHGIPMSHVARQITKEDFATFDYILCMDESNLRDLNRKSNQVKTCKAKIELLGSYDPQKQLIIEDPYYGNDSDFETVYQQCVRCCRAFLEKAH
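Buffer or medium: Bis-Tris pH 6.0, DTT, detergent; Assay system: LMPTP-A enzyme; Quantity: 0.625 nM enzyme; Detection: endpoint fluorescence intensity; Times: 50 min dark incubation at room temperature; Controls: substrate-only low control, DMSO enzyme-plus-substrate high control; Doses: single 20 µM dose; Read-out: percent inhibition versus substrate-only and uninhibited controls; Reagent: 400 µM OMFP.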
STEP inh – blocks human striatal-enriched tyrosine phosphatase | P54829 | recombinant STEP, OMFP fluorogenic substrate, fluorescence | inhibition, % at 20 µM | 360,000 compounds, 0.25% hits | AID 588621;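 active = inhibition at 20 µM, scaled per plate between control wells, above about 37%, limit read from the data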;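 note: 0% = DMSO with enzyme and substrate and 100% = substrate only without enzyme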
Target sequence (P54829 whole entry, looked up): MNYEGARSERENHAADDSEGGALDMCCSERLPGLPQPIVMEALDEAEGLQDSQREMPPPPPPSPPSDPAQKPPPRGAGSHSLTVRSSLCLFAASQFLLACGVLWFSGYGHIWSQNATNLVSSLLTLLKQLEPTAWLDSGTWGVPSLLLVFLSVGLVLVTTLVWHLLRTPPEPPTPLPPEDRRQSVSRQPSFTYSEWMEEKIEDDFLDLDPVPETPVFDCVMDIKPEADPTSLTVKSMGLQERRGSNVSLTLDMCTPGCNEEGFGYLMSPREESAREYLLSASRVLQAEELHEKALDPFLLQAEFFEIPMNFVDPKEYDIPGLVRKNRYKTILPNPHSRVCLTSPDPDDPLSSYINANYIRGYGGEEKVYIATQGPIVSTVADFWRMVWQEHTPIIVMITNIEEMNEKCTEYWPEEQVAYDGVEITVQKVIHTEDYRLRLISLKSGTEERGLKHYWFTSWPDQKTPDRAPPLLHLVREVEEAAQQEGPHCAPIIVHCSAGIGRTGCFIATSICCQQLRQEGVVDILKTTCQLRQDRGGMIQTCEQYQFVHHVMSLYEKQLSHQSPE
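Also added – OMFP at 25 µM · Test system – STEP tyrosine phosphatase · Technique – FITC-channel fluorescence of OMFP product · Schedule – 20 min at room temperature, dark · Evaluation – control-normalized % inhibition with plate pattern correction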
SUMO1-SIM PPI – modulators of human SUMO1-mediated protein-protein interactions; 360,000 compounds, 0.33% hits; AID 602429; P63165; SUMO1 binding to a labelled peptide, TR-FRET, 1 h; inhibition, % at 20 µM; in the data active = inhibition above about 37%
GRK2 inh – blocks RNA aptamer binding to human GRK2; P25098; bead flow cytometry, FAM-aptamer displacement from GRK2; inhibition of aptamer binding, % at 10 µM; 330,000 compounds, 0.59% hits;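 active = inhibition of aptamer binding above 40%, roughly 3 SD of noise, on plates passing a quality check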;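 note: median bead fluorescence of bound FAM aptamer so fluorescent compounds give negative values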
DNMT1 inh – inhibitors of human DNMT1; DNMT1 molecular beacon, Hinp1I cleavage, fluorescence; inhibition (reported as % activation of signal), % at 10 µM; 360,000 compounds, 0.83% hits; AID 588458; in the data active = inhibition above about 50%
Scp1 inh – inhibitors of human Scp-1 phosphatase; Q9GZU7; Recombinant Scp1, phosphopeptide, malachite green phosphate absorbance; inhibition, % at 20 µM; 340,000 compounds, 0.88% hits; AID 493091;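 active = inhibition above about 50% at 20 µM, limit read from the data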;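 note: plate controls were DMSO wells with enzyme for no effect and wells lacking enzyme for full effect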
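Times: enzyme reaction 45 min at room temperature, colour 5 min, stabilisation 30 min. Material: SCP-1 catalytic fragment, aa 76-261. Medium: Acidic Tris acetate buffer with magnesium and detergent. Signal: colorimetric free-phosphate detection, absorbance 630 nm. Read-out basis: % inhibition of SCP-1 phosphate liberation. Reagent: Phosphorylated 17-residue peptide substrate.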
Beacon interf DR – beacon fluorescence artifact, dose response counter-screen. shares compounds with DNMT1 inh. molecular beacon fluorescence, spectral interference counter-screen. IC50, µM. 200 tested, under 10 active. AID 602382; call rule not given here
DNMT1 confirm – DNMT1 inhibition confirmation, single concentration; shares compounds with DNMT1 inh; DNMT1 molecular beacon HinP1I cleavage, fluorescence; inhibition, % at 10 µM; 2,300 compounds, 8% hits;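 active = average inhibition of at least 30% in the single-concentration confirmation test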
Beacon interf – counter-screen for DNMT1 inhibitors: spectral interference; shares compounds with DNMT1 inh; DNMT1 molecular beacon spectral interference counterscreen, fluorescence 485/520; activation (fluorescence interference), % at 10 µM; 2,300 compounds, 1% hits;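 active = activation of at least 30% at 10 µM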;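 note: DNMT1 catalytic domain with a HinP1I cleavage step and a FAM/dabcyl DNA beacon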
Active calls of the source: *; nt = not tested or not shown. Rows were chosen to be rich in hits. Some 2.2% of all compounds tested hit in one or more screens of this group.

SMILES | LMPTP block | STEP inh | SUMO1-SIM PPI | GRK2 inh | DNMT1 inh | Scp1 inh | DNMT1 confirm | Beacon interf | others
Cc1sc(NC(=O)c2cc(-c3ccc(Cl)cc3)nc3ccccc23)c(C(N)=O)c1C | 13.9 | 3.1 | -0.3 | 0.0 | 60.7* | 1.7 | -0.1 | -6.6
O=C(COC(=O)c1cncc(Br)c1)NCc1ccc(F)cc1 | -0.9 | -0.6 | -0.4 | 3.0 | -2.8 | 3.5 | nt | nt
Cc1cc(C(=O)N2CCC2(C)C(=O)NS(=O)(=O)c2ccccc2Cl)nn1C (stereo not drawn) | -1.5 | 4.0 | -1.2 | nt | 0.5 | nt | nt | nt
Cc1ccc(NC(=O)c2noc3c2CCC3)cc1C | 8.9 | 11.5 | 8.4 | nt | 94.9* | 78.2* | 8.8 | -2.1
CCN(CC)C(=O)COC(=O)c1cc(-c2ccco2)nc2ccccc12 | 30.6 | 0.7 | -5.1 | nt | 72.7* | 82.1* | 6.9 | 0.3
CC1NC(=O)c2cc3ccccc3cc2-n2c1nc1ccccc1c2=O (stereo not drawn) | -1.1 | 1.2 | -18.2 | nt | 3.7 | nt | nt | nt
Cc1ccc(-n2cccc2/C=C2/C(=N)N3C(=NC2=O)SN=C3S(C)(=O)=O)cc1Cl | 12.2 | 10.7 | 13.2 | 5.0 | 83.7* | 38.4 | 37.1* | -3.0 | Beacon interf DR=>99
COc1cc(NC(=O)c2ccc(Cl)cc2Cl)ccc1-c1cc2ccccc2oc1=O | 3.9 | -1.1 | 2.5 | 0.0 | 66.2* | -4.4 | -1.1 | -2.4
CCCCCCCCN1C(=O)[C@H](CC(=O)N2CCN(C(=O)c3ccco3)CC2)C[C@@]2(C(=O)OC)CCCCC=C12 | 1.1 | nt | 6.9 | nt | nt | nt | nt | nt
CCOCCCn1c(=O)c(NC(=O)c2ccc(OCC)cc2)c2n(c1=S)CCCCC2 | -2.1 | -1.5 | -2.7 | 0.0 | -1.1 | 10.4 | nt | nt
O=C(O)c1ccc(Cl)c(S(=O)(=O)N(Cc2ccccc2)c2ccccc2)c1 | -1.3 | -1.8 | 14.2 | 0.0 | 0.4 | 8.9 | nt | nt
COc1cc(/C=C(\C#N)C(=O)NCC2CCCO2)cc(OC)c1OC (stereo not drawn) | 3.4 | 1.7 | -6.7 | 0.0 | 56.6* | -2.7 | 2.7 | 3.8
CC(C)OCCCn1c(=N)c(C(N)=S)cc2c(=O)n3ccccc3nc21 | 19.1 | 1.5 | -11.3 | 21.0 | 64.3* | -4.3 | 0.7 | 6.6
Cc1ccc(NC(=O)COC(=O)c2cc(C)nc3ccccc23)c([N+](=O)[O-])c1 | -0.9 | -0.1 | -1.5 | 0.0 | 63.8* | -1.2 | 0.0 | 1.9
NS(=O)(=O)c1ccc(N/C=C\C(=O)c2ccc3ccccc3c2)cc1 | 11.7 | 3.1 | 3.1 | 49.0* | 88.1* | -0.9 | 2.1 | 3.4
COc1ccc(C2CC(c3ccccc3C(F)(F)F)=NN2c2ccc(S(N)(=O)=O)cc2)cc1 (stereo not drawn) | 1.6 | -3.5 | 7.1 | 4.0 | 65.1* | 3.9 | 15.0 | 12.2
O=C(O)c1cccc(-n2cccc2/C=C2\NC(=O)N(Cc3ccc(F)cc3)C2=O)c1 | 3.6 | 6.1 | 1.8 | 13.0 | 107.2* | 45.8 | 15.7 | 3.0
O=C1c2oc3ccc(Cl)cc3c(=O)c2C(c2cccc(Br)c2)N1CCO (stereo not drawn) | 0.2 | 0.5 | -12.7 | 0.0 | 61.2* | -3.1 | 1.4 | 2.7
CNc1ccccc1 | 0.0 | 2.6 | -4.6 | 1.0 | -2.4 | -6.3 | nt | nt
CC[C@H](C)[C@H](NC(N)=O)C(=O)Nc1ccc(S(=O)(=O)NC(C)C)cc1 | -1.2 | -2.6 | -1.7 | 1.0 | -1.3 | -0.8 | nt | nt
CCN(CCCNc1cc2c(c(N)c1S(=O)(=O)O)C(=O)c1ccccc1C2=O)c1ccccc1 | 8.0 | 1.7 | 35.1 | nt | 24.5 | nt | nt | nt
CCn1c(/C=C/Nc2ccccc2)[n+](CC)c2ccc(Cl)cc21 | -1.4 | -6.2 | -0.7 | 0.0 | 3.1 | 11.4 | nt | nt
Cc1cnn(-c2cc(N/N=C/c3ccc(F)cc3)ncn2)c1 | -2.3 | 0.3 | -1.1 | 3.0 | 60.4* | 14.5 | 1.9 | 0.6
COc1ccc(NC(=O)CSc2ccc3c4c(cccc24)C(=O)c2ccccc2-3)cc1 | 3.0 | 0.3 | -10.4 | 0.0 | 60.8* | -7.3 | 5.2 | 1.5
OC1(c2ccccc2Cl)NN=C2CCCCCN21 (stereo not drawn) | -0.8 | -2.4 | 1.6 | 0.0 | 1.6 | -3.2 | nt | nt
SMILES | LMPTP block | STEP inh | SUMO1-SIM PPI | GRK2 inh | DNMT1 inh | Scp1 inh | DNMT1 confirm | Beacon interf | others
COCCSc1ccccc1C(=O)N1CCCC(C)C1 (stereo not drawn) | 0.3 | -0.3 | 5.6 | 1.0 | 84.7* | -10.6 | -0.1 | 3.1
COc1cc(/C=C/C=C2/CC/C(=C/C=C/c3ccc(O)c(OC)c3)C2=O)ccc1O | 13.1 | -7.7 | 10.7 | nt | 90.3* | 39.3 | 27.4 | 0.5 | Beacon interf DR=>99
C[C@H](CO)N1C[C@H](C)[C@H](CN(C)C(=O)c2ccccc2F)Oc2ncc(Br)cc2C1=O | -1.1 | -0.3 | 1.1 | nt | 9.9 | nt | nt | nt
COCCNC(=O)C1(C)CCCN(CCS(=O)(=O)c2ccc(C)cc2)C1 (stereo not drawn) | -1.0 | -3.1 | -0.6 | nt | 5.4 | nt | nt | nt
CCOc1ccccc1N(C(=O)c1snc(C(N)=O)c1N)C(C(=O)NC1CCCC1)c1cccs1 (stereo not drawn) | 3.9 | 2.4 | -8.3 | 1.0 | -3.1 | -4.8 | nt | nt
Cc1ccc(-n2nc3ccc(NC(=O)c4cccc([N+](=O)[O-])c4C)cc3n2)cc1 | 2.4 | 0.6 | -1.2 | 0.0 | 62.8* | -1.2 | 3.6 | 2.8
Cc1ccc(C(=O)NCCCNCCCN(C)C)cn1 | -12.5 | -1.1 | -2.1 | 0.0 | 52.8* | -10.3 | 1.4 | 2.0
N#C/C(=C\c1c(N2CCC(C(N)=O)CC2)nc2ccccn2c1=O)C(=O)NCc1ccco1 | -1.2 | 0.5 | -5.8 | 3.0 | 64.0* | -4.4 | 5.5 | 2.9
O=C(COc1ccccc1)NC1C(=O)N2C(C(=O)O)=C(Cl)CSC12 (stereo not drawn) | -1.5 | 5.2 | 4.4 | 2.0 | 1.1 | 40.3 | nt | nt
Cc1ccc(-n2nnnc2SCC(=O)NC(=O)Nc2ccc3c(c2)OCCO3)cc1 | 2.1 | -0.5 | 4.4 | 1.0 | -2.1 | 6.7 | nt | nt
CCOc1cccc2cc(C(=O)NCc3cccnc3)c(=O)oc12 | -1.6 | -4.6 | -21.1 | 2.0 | 4.0 | -1.5 | nt | nt
C=C(C)C(=O)Nc1cccc(C2=NOC3(C2)C[C@H](C(N)=O)N(C(=O)CC)C3)c1 (stereo partly drawn) | -0.5 | 2.6 | 61.6* | 72.0* | 98.8* | 63.8* | 55.2* | 0.8 | Beacon interf DR=>99
COc1ccc(C(=O)Nc2cccc(-c3ccc(N4CCOCC4)nn3)c2)cc1OC | 1.2 | 5.6 | -0.1 | 5.0 | -3.7 | -4.0 | nt | nt
COc1ccc(NC(=O)N(C)C[C@@H]2OCc3cn(nn3)CCCC(=O)N([C@@H](C)CO)C[C@H]2C)cc1 | -1.7 | 3.0 | 2.7 | nt | 62.6* | nt | 3.4 | 2.8
Cc1cccc(C(=O)Oc2ccc(/C=N/NC(=O)c3ccncc3)cc2)c1 | 0.1 | 1.2 | -1.7 | 4.0 | -3.6 | -5.2 | nt | nt
